Reference: ChEMBL document CHEMBL1152230, “Synthesis of (3,4-dimethoxyphenoxy)alkylamino acetamides as orexin-2 receptor antagonists” (Bioorg Med Chem Lett, 2008)
Activity calls are given as the source filed them. The rule behind the calls is not given here.

The molecules below were run against T1, Orexin receptor type 2 (Homo sapiens) (UniProt O43614) (assay: Agonist activity at human OX2 receptor expressed in HEK293 cells assessed as effect on human orexin-A-stimulated calcium release by FLIPR assay). Conditions: not given.
T1 sequence (whole entry): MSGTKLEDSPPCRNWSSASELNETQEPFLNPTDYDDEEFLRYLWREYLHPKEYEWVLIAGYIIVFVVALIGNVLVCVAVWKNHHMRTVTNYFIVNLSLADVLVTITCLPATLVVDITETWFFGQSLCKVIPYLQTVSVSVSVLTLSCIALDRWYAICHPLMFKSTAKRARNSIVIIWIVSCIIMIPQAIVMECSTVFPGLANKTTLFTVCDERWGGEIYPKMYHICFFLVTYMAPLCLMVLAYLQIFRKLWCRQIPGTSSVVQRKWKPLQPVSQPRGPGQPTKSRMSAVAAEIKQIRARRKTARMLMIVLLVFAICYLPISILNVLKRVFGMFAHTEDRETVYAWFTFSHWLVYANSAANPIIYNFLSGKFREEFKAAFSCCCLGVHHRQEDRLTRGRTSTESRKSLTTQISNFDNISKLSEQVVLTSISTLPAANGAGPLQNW
Assay type: functional, cell-based
In the case of `COc1ccc(OCCN(CC(=O)NCc2ccccc2)Cc2ccc(F)cc2)cc1OC`, the Activity is reported as “inactive”. In the case of `COc1ccc(OCCN(CC(=O)NCc2ccccc2Cl)Cc2ccccc2)cc1OC`, the Activity is reported as “inactive”. With `COc1ccc(OCCN(CC(=O)NCc2ccccc2)Cc2cccs2)cc1OC` the Activity was “inactive”. For `COc1ccc(OCCN(CC(=O)NCc2ccccc2Cl)Cc2ccc(F)cc2)cc1OC`, the Activity was “inactive”. `COc1ccc(OCCN(CC(=O)NCc2ccccc2)Cc2ccccc2)cc1OC` was tested, and the Activity was “inactive”. For `COc1ccc(OCCN(CC(=O)NCc2ccccc2)Cc2ccc(F)c(F)c2)cc1OC`, the Activity was “inactive”. For `COc1ccc(OCCN(CC(=O)NCC(C)C)Cc2ccc(F)c(F)c2)cc1OC`, the Activity was “inactive”. In the case of `COc1ccc(OCCCN(CC(=O)NCc2ccccc2)Cc2ccccc2)cc1OC`, the Activity is reported as “inactive”. `COc1ccc(OCCN(CC(=O)NCC(C)C)Cc2cccs2)cc1OC` was tested, and the Activity was “inactive”. For `COc1ccc(OCCN(CC(=O)NCc2ccccc2Cl)Cc2ccc(F)c(F)c2)cc1OC`, the Activity was “inactive”. `COc1ccc(OCCN(CC(=O)NCc2ccccc2Cl)Cc2cccs2)cc1OC` was tested, and the Activity was “inactive”. In the case of `COc1ccc(OCCCN(CC(=O)NCc2ccccc2)Cc2ccc(F)c(F)c2)cc1OC`, the Activity is reported as “inactive”. For `COc1ccc(OCCN(CC(=O)NCC(C)C)Cc2ccccc2)cc1OC`, the Activity was “inactive”. `COc1ccc(OCCN(CC(=O)NCC(C)C)Cc2ccc(F)cc2)cc1OC` was tested, and the Activity was “inactive”. In the case of `COc1ccc(OCCCN(CC(=O)NCc2ccccc2)Cc2cccs2)cc1OC`, the Activity is reported as “inactive”.

These molecules were tested against T2, Orexin receptor type 2 (Homo sapiens, UniProt O43614) (assay: Antagonist activity at human OX2 receptor expressed in HEK293 cells assessed as inhibition of human orexin-A-stimulated calcium release by FLIPR assay). Conditions: read-out: IC50.
T2 sequence (O43614 whole entry): T1 sequence (whole entry)
Assay type: functional, cell-based
Procedure, shortened: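 HEK293/OX2-R cells, 20,000/well, were grown 24 h at 37 °C. They were loaded with Calcium 3 no-wash dye in HBSS/20 mM HEPES pH 7.5/BSA with 2.5 mM probenecid final, for 30 min at 37 °C, then 30-90 min at room temperature. FLIPR fluorescence was read for 125 s.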
For `COc1ccc(OCCN(CC(=O)NCc2ccccc2)Cc2ccc(F)cc2)cc1OC`, the IC50 was under 0.03 µM. For `COc1ccc(OCCN(CC(=O)NCc2ccccc2)Cc2ccccc2)cc1OC`, the IC50 was under 0.03 µM. `COc1ccc(OCCN(CC(=O)NCc2ccccc2)Cc2ccc(F)c(F)c2)cc1OC` showed an IC50 of under 0.03 µM.

Same assay, conditions: read-out: pIC50 (converted)
Work on `COc1ccc(OCCN(CC(=O)NCc2ccccc2)Cc2ccc(F)cc2)cc1OC` yielded an IC50 of 0.0195 µM. `COc1ccc(OCCN(CC(=O)NCc2ccccc2Cl)Cc2ccccc2)cc1OC` showed an IC50 of 0.151 µM. In the case of `COc1ccc(OCCN(CC(=O)NCc2ccccc2)Cc2cccs2)cc1OC`, the IC50 is reported as 0.11 µM. Molecule `COc1ccc(OCCN(CC(=O)NCc2ccccc2Cl)Cc2ccc(F)cc2)cc1OC` has an IC50 of 0.138 µM. For `COc1ccc(OCCN(CC(=O)NCc2ccccc2)Cc2ccccc2)cc1OC`, the IC50 was 0.0251 µM. With `COc1ccc(OCCN(CC(=O)NCc2ccccc2)Cc2ccc(F)c(F)c2)cc1OC` the IC50 was 0.0186 µM. In the case of `COc1ccc(OCCN(CC(=O)NCC(C)C)Cc2ccc(F)c(F)c2)cc1OC`, the IC50 is reported as 0.229 µM. In the case of `COc1ccc(OCCCN(CC(=O)NCc2ccccc2)Cc2ccccc2)cc1OC`, the IC50 is reported as 0.0513 µM. For `COc1ccc(OCCN(CC(=O)NCC(C)C)Cc2cccs2)cc1OC`, the IC50 was 0.324 µM. Work on `COc1ccc(OCCN(CC(=O)NCc2ccccc2Cl)Cc2ccc(F)c(F)c2)cc1OC` yielded an IC50 of 0.0813 µM. Work on `COc1ccc(OCCN(CC(=O)NCc2ccccc2Cl)Cc2cccs2)cc1OC` yielded an IC50 of 0.195 µM. Molecule `COc1ccc(OCCCN(CC(=O)NCc2ccccc2)Cc2ccc(F)c(F)c2)cc1OC` has an IC50 of 0.107 µM. Molecule `COc1ccc(OCCN(CC(=O)NCC(C)C)Cc2ccccc2)cc1OC` has an IC50 of 0.302 µM. `COc1ccc(OCCN(CC(=O)NCC(C)C)Cc2ccc(F)cc2)cc1OC` showed an IC50 of 0.562 µM. `COc1ccc(OCCCN(CC(=O)NCc2ccccc2)Cc2cccs2)cc1OC` showed an IC50 of 0.132 µM.
